Screening results (PubChem BioAssay)
NF-kB expr up – compounds increasing NF-kB expression in human neuronal cells; NF-kB reporter expression; active compounds read high; fold change at 12.5 µM; 1.6% of 190,000 active; AID 1239; in the data active = fold change above about 3.3
FLuc inh counter – Photinus pyralis luciferase inhibition counter-screen. inhibition, % at 10 µM. P08659. 1.5% of 200,000 active. ATPLite firefly luciferase biochemical luminescence, 10 min. AID 1006;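 active = inhibition above about 50% when tested at 10 µM, limit read from the data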
STAT1 act – STAT1 signaling activation. NIH 3T3 STAT1-luciferase reporter, IFN-gamma, luminescence; 100% = IFN-gamma alone, no compound. activation (% of control), % at 5.5 µM. 2.6% of 200,000 active. AID 932;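 active = activation above the screen-wide mean activation plus 3 SD, cut at about 130% in these data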
Pf gametocyte – kills late stage P. falciparum gametocytes. P. falciparum stage V gametocytes, ATP luminescence, 24 h. inhibition, % at 10.9 µM. 0.065% of 150,000 active. AID 743093;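 active = inhibition above the mean plus 3 SD of compounds within the control limits, set per campaign, cut at about 38% in these data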
APP 5'UTR act – activates APP 5'UTR luciferase reporter | activation, % at 2 µM | 1% of 190,000 active | SH-SY5Y APP 5'UTR luciferase reporter, luminescence; zero percent = DMSO vehicle wells | AID 1276;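 active = activation above a set limit, based on mean plus 3 SD of controls, cut at about 140% in these data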
FLuc stim CS – affects firefly luciferase, flagging false hits in luciferase stimulation screens | ATPlite luciferase biochemical, luminescence, 10 min; 0 = ATP-free wells, 1 = DMSO control | activation factor at 10 µM | 200,000 tested, under 10 active | AID 1027;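 active = luciferase activation factor, scaled between plate controls, of at least 2 with compound at 10 µM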
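Assay system: Luciferase/luciferin detection reagent, cell-free biochemical luciferase assay / Also added: ATP substrate / Schedule: 10 min at ambient temperature / Measured by: luminescence measurement of luciferase light output / Benchmarks: low control with PBS replacing ATP, high control enzyme plus ATP without compound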
STAT1 act conf – confirmation of STAT1 signaling activators; shares compounds with STAT1 act; NIH 3T3 STAT1-luciferase reporter, IFN-gamma potentiation, luminescence; 100% = IFN-gamma EC80 alone, no compound; activation (% of control), % at 5.7 µM; 97% of 1,200 active; AID 1262;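 active = activation above a set limit carried over from the earlier primary STAT1 screen, cut at about 140% in these data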
NFkB act – NF-kappaB activation in STAT1 activator counter-screen; shares compounds with STAT1 act; HEK293T NF-kB luciferase reporter, TNF-alpha stimulated, luminescence; 100% = TNF-alpha with vehicle only; AID 1306; activation (% of control), % at 5.7 µM; 43% of 1,200 active;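 active = activation above the mean of solvent-only control wells plus 3 SD, set per campaign, cut at about 130% in these data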;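 also: TNF-alpha given at a submaximal dose yielding about 80% of full reporter signal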
STAT3 act 2 – activates human STAT3, counter-screen to STAT1 activators | shares compounds with STAT1 act | U3A cells STAT3-luciferase reporter, IL-6, luminescence; cells lack STAT1; 100 = IL-6 alone, no compound effect | activation (% of control), % at 5.7 µM | 46% of 1,200 active;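 active = activation above the solvent-only control well mean plus 3 SD, set per plate batch, cut at about 110% in these data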;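 also: higher means more STAT3 reporter activation so hits are non-selective activators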
Large screens that a line does not name were inactive (follow-up assays come after a bar, where shown). An excerpt weighted towards active compounds, which were near 3.5% of everything screened.

Cn1c(SCn2nnc3ccccc3c2=O)nc2ccccc2c1=O	none (no result: Pf gametocyte)
CN(C)N1C(=O)CC(N2CCCCC2)C1=O (configuration not stated)	none
CNC(=O)c1c(NC(=O)c2nc3ccccc3s2)sc2c1CCC2	STAT1 act 168.7 (no result: Pf gametocyte) | STAT1 act conf 189.4 | NFkB act 136.0 | STAT3 act 2 132.6
Cc1ncsc1C(=O)Nc1nc2c(s1)CC(C)CC2 (configuration not stated)	NF-kB expr up 4.6, FLuc inh counter 58, STAT1 act 152 (no result: Pf gametocyte) | STAT1 act conf 179 | NFkB act inactive | STAT3 act 2 inactive
O=C(Nc1ccc(N=Nc2ccccc2)cc1)c1ccccc1Cl	STAT1 act 180, APP 5'UTR act 158 | STAT1 act conf 204 | NFkB act 153 | STAT3 act 2 120
COc1ccc2c(C)nc(Nc3nc(C)c(C)c(=O)[nH]3)nc2c1	STAT1 act 200 | STAT1 act conf 174 | NFkB act inactive | STAT3 act 2 111
C/C(=N\NC(=O)c1ccccc1C)c1ccc(NC(=O)c2cccs2)cc1	none (no result: Pf gametocyte)
C=CCNC(=O)c1cc(-c2ccc(Br)cc2)on1	STAT1 act 160 (no result: Pf gametocyte) | STAT1 act conf 171 | NFkB act inactive | STAT3 act 2 inactive
Cc1cccc(C(=O)n2c(=S)nc3ccccn32)c1	NF-kB expr up 4.4, FLuc inh counter 91, STAT1 act 192 (no result: Pf gametocyte) | STAT1 act conf 430 | NFkB act 185 | STAT3 act 2 127
